Source: ChEMBL document CHEMBL1147769 (Bioorg Med Chem Lett, 2006)
Starred links: 1 amine or outer side, 2 acyl side, 3 side chain; linkers in the order of their positions; H or OH if unused. Positions of bridges follow the written chain, without caps; N, C: chain ends. Non-standard residues stand in square brackets, D forms with d. Residues, ends and D or L forms follow the SMILES beside them. Chains are numbered I, II in the order given. NHNH = N(N[*:2])[*:1]

Key:
[1] = target: T1, Delta-type opioid receptor (Homo sapiens, UniProt P41143); assay: Agonistic efficacy at human delta opioid receptor by [35S]GTP-gammaS binding assay; assay type: functional
T1 sequence (P41143 whole entry): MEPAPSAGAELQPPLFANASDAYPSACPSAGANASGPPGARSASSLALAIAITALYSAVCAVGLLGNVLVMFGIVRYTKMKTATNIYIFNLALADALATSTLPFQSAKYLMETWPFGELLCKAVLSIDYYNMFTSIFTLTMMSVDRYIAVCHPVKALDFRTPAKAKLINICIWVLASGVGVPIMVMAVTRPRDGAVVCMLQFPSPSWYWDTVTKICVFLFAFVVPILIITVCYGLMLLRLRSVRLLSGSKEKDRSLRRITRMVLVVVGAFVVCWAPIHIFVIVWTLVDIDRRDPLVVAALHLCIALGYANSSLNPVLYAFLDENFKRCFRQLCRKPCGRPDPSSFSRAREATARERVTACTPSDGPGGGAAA
Procedure, shortened: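 Cells expressing human DOR (delta) or rat MOR (mu) incubated with increasing test-compound concentrations and 0.1 nM [35S]GTP-gamma-S in assay buffer, duplicates, 90 min at 30 °C. Stopped by vacuum filtration through GF/B filters pretreated with assay buffer, then four washes with ice-cold 15 mM Tris/120 mM NaCl pH 7.4. Bound radioactivity counted by liquid scintillation after overnight extraction; Emax read as agonist-stimulated binding.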

Mu-type opioid receptor [2] = target: Mu-type opioid receptor (Rattus norvegicus, UniProt P33535); assay: Agonistic efficacy at rat mu opioid receptor by [35S]GTPgammaS binding assay
Sequence of Mu-type opioid receptor (Rattus norvegicus, UniProt P33535) (P33535 whole entry): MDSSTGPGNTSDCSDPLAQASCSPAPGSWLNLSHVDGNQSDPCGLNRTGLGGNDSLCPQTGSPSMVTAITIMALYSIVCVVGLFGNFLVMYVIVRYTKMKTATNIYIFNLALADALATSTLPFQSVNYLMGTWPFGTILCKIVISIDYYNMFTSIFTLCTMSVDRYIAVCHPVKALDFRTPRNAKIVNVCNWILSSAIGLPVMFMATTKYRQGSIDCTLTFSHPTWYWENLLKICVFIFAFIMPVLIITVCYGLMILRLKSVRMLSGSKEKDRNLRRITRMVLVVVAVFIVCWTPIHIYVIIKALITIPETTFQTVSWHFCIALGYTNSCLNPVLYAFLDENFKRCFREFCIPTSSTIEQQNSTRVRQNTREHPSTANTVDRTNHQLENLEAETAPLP

Mu-type opioid receptor [3] = target: Mu-type opioid receptor (Cavia porcellus, UniProt P97266); assay: Activity at mu opioid receptor in longitudinal muscle myenteric plexus from guinea pig ileum; assay type: functional, tissue-based
Sequence of Mu-type opioid receptor (Cavia porcellus, UniProt P97266) (P97266 whole entry): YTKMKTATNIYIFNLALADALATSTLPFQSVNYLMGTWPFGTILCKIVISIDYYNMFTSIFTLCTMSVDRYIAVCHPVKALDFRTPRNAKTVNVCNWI
Procedure, shortened: (§1)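 Isolated tissue bioassays, mouse vas deferens for delta and guinea pig ileum LMMP for mu. Data fitted to the Hill equation by computerized non-linear least squares, giving IC50, relative potency and their standard errors. IC50 is the mean of at least four experiments.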

[4] = target: T1, Delta-type opioid receptor; assay: Displacement of [3H]DPDPE from delta opioid receptor
Procedure, shortened: (§2)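 Competition binding on membranes from transfected cells stably expressing the mu or delta opioid receptor. Radioligands were [3H]DAMGO for mu and [3H]DPDPE for delta.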

[5] = target: Delta-type opioid receptor (Mus musculus, UniProt P32300); assay: Activity at delta opioid receptor in mouse vas deferens; assay type: functional, tissue-based; procedure, shortened: as §1
Sequence of Delta-type opioid receptor (Mus musculus, UniProt P32300) (P32300 whole entry): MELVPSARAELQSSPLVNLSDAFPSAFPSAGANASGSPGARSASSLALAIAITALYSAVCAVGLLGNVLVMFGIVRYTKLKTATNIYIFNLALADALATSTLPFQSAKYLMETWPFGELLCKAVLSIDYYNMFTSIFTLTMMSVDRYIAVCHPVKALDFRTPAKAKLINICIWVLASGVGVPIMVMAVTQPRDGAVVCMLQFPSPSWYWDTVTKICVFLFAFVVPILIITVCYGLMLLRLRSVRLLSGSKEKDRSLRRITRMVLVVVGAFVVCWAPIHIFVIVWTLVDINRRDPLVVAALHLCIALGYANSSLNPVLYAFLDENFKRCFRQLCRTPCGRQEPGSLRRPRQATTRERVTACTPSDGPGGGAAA

Mu-type opioid receptor [6] = target: Mu-type opioid receptor (Homo sapiens, UniProt P35372); assay: Displacement of [3H]DAMGO from mu opioid receptor; procedure, shortened: as §2
Sequence of Mu-type opioid receptor (Homo sapiens, UniProt P35372) (P35372 whole entry): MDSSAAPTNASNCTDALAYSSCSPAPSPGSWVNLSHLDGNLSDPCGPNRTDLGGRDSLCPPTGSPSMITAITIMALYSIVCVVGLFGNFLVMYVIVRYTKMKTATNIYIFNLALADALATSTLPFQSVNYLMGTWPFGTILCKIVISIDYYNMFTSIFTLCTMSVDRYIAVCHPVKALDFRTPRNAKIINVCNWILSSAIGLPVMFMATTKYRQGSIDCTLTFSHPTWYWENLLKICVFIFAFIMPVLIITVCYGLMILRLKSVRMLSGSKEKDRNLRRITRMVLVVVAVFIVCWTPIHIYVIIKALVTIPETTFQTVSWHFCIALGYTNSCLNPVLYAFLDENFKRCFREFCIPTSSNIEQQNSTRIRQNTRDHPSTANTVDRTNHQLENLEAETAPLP

Row | SMILES | Emax [1] | IC50 (Mu-type opioid receptor [2]) | IC50 [1] | IC50 (Mu-type opioid receptor [3]) | IC50 [4] | IC50 [5] | IC50 (Mu-type opioid receptor [6])
1 | C[C@@H](NC(=O)[C@@H](N)Cc1ccc(O)cc1)C(=O)NCC(=O)N[C@@H](Cc1ccccc1)C(=O)NNC(=O)[C@H](Cc1ccccc1)NC(=O)CNC(=O)[C@@H](C)NC(=O)[C@@H](N)Cc1ccc(O)cc1 [BIPHALIN] | 27% | 6 nM |  |  |  |  | 
2 | N[C@@H](Cc1ccc(O)cc1)C(=O)N[C@@H]1CSSC[C@@H](NC(=O)[C@@H](N)Cc2ccc(O)cc2)C(=O)NCC(=O)N[C@@H](Cc2ccccc2)C(=O)NNC(=O)[C@H](Cc2ccccc2)NC(=O)CNC1=O (I: H-Y[dC]GF / II: H-Y[dC]GF; disulfide I:2-II:2; linker I:C-II:C via NHNH) | 100% | 0.2 nM | 0.87 nM | 25 nM | 0.87 nM | 9.9 nM | 0.6 nM
3 | N[C@@H](Cc1ccc(O)cc1)C(=O)N[C@H]1CSSC[C@H](NC(=O)[C@@H](N)Cc2ccc(O)cc2)C(=O)NCC(=O)N[C@@H](Cc2ccccc2)C(=O)NNC(=O)[C@H](Cc2ccccc2)NC(=O)CNC1=O (I: H-YCGF / II: H-YCGF; disulfide I:2-II:2; linker I:C-II:C via NHNH) | 58% | 120 nM | 260 nM | 420 nM | 53 nM | 570 nM | 130 nM
